Source: PubChem (several laboratories)
NR2E3 ag-1 = agonists of human NR2E3 nuclear receptor | inhibition of corepressor binding, % at 3.98 µM | Q9Y5X4 | 360,000 tested, 0.35% active | CHO-S Gal4-NCOR/VP16-NR2E3 two-hybrid, luciferase;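 active means inhibition above the mean of all tested compounds plus 3 SD, cut at about 70% in these data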;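 further: higher means lower luciferase signal from less NR2E3 corepressor binding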
Target sequence (Q9Y5X4 whole entry, looked up, the tested form may be a part): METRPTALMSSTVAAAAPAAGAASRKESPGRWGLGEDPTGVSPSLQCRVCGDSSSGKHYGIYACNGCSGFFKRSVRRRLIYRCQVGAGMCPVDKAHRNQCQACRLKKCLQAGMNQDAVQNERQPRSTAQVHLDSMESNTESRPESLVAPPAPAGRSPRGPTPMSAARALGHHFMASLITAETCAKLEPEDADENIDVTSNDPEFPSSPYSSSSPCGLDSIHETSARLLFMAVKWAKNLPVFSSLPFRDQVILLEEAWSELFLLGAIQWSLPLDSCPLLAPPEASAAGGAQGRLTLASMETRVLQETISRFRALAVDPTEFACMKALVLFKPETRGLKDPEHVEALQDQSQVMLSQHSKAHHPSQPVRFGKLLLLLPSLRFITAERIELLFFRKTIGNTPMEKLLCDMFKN
Rev-erbA mod = modulators of human Rev-erb alpha DNA binding; activity, % at 10 µM; P20393; 370,000 tested, 0.79% active; Rev-erbα–FITC-DNA binding, fluorescence polarization, 90 min;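 active means activity above about 14%, limit read from the data; passing the limit was not always enough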
NR2E3 ag-2 = NR2E3 (human) agonism | Q9Y5X4 | inhibition of corepressor binding, % at 4.78 µM | GST-NR2E3/biotin-RetCOR TR-FRET, 1536-well | 320,000 tested, 0.12% active;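 active means percent inhibition above the cutoff of mean plus 3 SD of all tested compounds, set per screening campaign, cut at about 20% in these data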
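Test system – NR2E3–RetCOR corepressor complex · Quantity – NR2E3 fusion 1.35 nM · Buffer or medium – Tris pH 7.5 · Incubation – Compound–protein incubation for 5 h at 4 °C · Technique – TR-FRET, Eu(K)-anti-GST donor, streptavidin-D2 acceptor, ex 340, em 617/671 nm · Evaluation – percent inhibition of 671/617 nm emission ratio versus biotin and DMSO controls · Plate – 1536-well format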
PG9 binder = PG9 antibody binding by small molecule. TR-FRET gp120-PG9 antibody binding. inhibition, % at 6.7 µM. 360,000 tested, 0.43% active. AID 624416; in the data active means inhibition above about 8.5%
NR2E3 ag confirm = NR2E3 agonism confirmed in two-hybrid assay | shares compounds with NR2E3 ag-1 | CHO-S mammalian two-hybrid NR2E3-NCOR, luciferase luminescence | inhibition, % at 3.98 µM | 2,300 tested, 51% active;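 active means average inhibition above a cutoff equal to the mean inhibition of all tested compounds plus one SD, cut at about 70% in these data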
GAL4-VP16 luc = counter-screen for NR2E3 agonists: GAL4-VP16 reporter inhibitors. shares compounds with NR2E3 ag-1. CHO-S GAL4-VP16 luciferase reporter, luminescence. 2,300 tested, 29% active. inhibition, % at 3.98 µM;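 active means mean inhibition above a cutoff equal to the average over all tested compounds plus one standard deviation, cut at about 70% in these data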;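 further: luciferase from a UAS reporter driven by GAL4-VP16 transactivation; higher means less reporter light so more repression of VP16 activity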
A number is an active result; 0 = inactive; - = no result given. Hits are enriched below; roughly 1.4% of the tested compounds scored in any of these assays.

SMILES | NR2E3 ag-1 | Rev-erbA mod | NR2E3 ag-2 | PG9 binder | NR2E3 ag confirm | GAL4-VP16 luc
O=C(NCCc1c[nH]c2ccccc12)[C@H](Cc1c[nH]c2ccccc12)NC1(C(=O)NC2CCCCC2)CCCCCCC1 | - | 0 | - | - | - | -
COCCN(Cc1cc2cc3c(cc2nc1Cl)OCO3)C(=O)Nc1ccc(F)cc1 | 0 | - | 0 | 0 | 0 | 0
CCOc1ccc(C2C(C(=O)c3ccco3)=C(O)C(=O)N2Cc2cccnc2)cc1OC (stereo unspecified) | 0 | 0 | 0 | 0 | - | -
COC(=O)[C@]12C[C@H](CC(=O)NCCC(C)C)C(=O)N(Cc3ccco3)C1=C[C@H](C(C)(C)C)O[C@@H]2C | - | 0 | - | - | - | -
COc1ccc(/C=N\NC(=O)c2ccccc2Br)cc1COc1c(F)c(F)cc(F)c1F | 0 | 0 | 0 | 0 | 0 | 0
COc1ccc(NS(=O)(=O)c2ccc(-c3coc(C)n3)cc2)cc1OC | 108 | 0 | 0 | 0 | 99 | 87
Cc1ccc(CNc2nc(NCc3ccccc3)nc3ccsc23)c(C)c1 | 74 | 0 | - | 0 | 0 | 0
CCOC(=O)Cn1c(=O)c(-c2ccccc2N)nc2ccccc21 | 0 | 0 | 0 | 0 | - | -
Cc1ccc(-n2c(Cc3cccs3)nnc2SCC(=O)Nc2ccc(OCc3ccccc3)cc2)cc1 | - | 0 | - | - | - | -
COc1ccc(S(=O)(=O)N2CCN(c3ccc(C)cc3C)CC2)cc1OC | 0 | 0 | 0 | 0 | 74.4 | 0
C=C1C(=O)C23C(O)C1CCC2C12CCCC(C)(COC(C)=O)C1C(O)C3(O)OC2 (stereo unspecified) | 91.2 | 0 | - | 0 | 0 | 0
Oc1ccccc1Cn1nnc2ccccc21 | 0 | 0 | 0 | 0 | - | -
Cc1cc(C(=O)NC2CCCc3c2cnn3-c2ccccc2F)nc(C)n1 (stereo unspecified) | 0 | 0 | 0 | 0 | - | -
CCCC1CCC2(CC1)CCC2OC(=O)Nc1c(OC)cccc1OC (stereo unspecified) | - | 0 | - | - | - | -
CCOc1ccc(S(=O)(=O)Nc2cccc(N(C)S(C)(=O)=O)c2)cc1 | 0 | 0 | 0 | 0 | 0 | 0
CCCN1CCS(=O)(=O)N(Cc2cn(Cc3ccc(C)cc3)nn2)C(C(=O)OC)C1 (stereo unspecified) | - | 0 | - | - | - | -
O=C1N/C(=C\c2ccc(O)cc2)C(O)=C1C=NCc1ccccc1 | 0 | 0 | 0 | 0 | 72.8 | 0
CCOC(=O)CNC(=O)CSc1nc2c(C)cccc2cc1CC | 0 | 0 | 0 | 0 | - | -
CC(C)NC(=O)NC1CCN(CC(=O)Nc2ccc3c(c2)OCCO3)CC1 | - | 0 | - | - | - | -
CCOc1ccc(-n2c(SCC(=O)Nc3ccccc3-c3ccccc3)nnc2-c2ccccc2)cc1 | - | 0 | - | - | - | -
Cc1sc2ncnc(NCC(O)c3ccccc3)c2c1C (stereo unspecified) | 75.2 | 0 | 0 | 0 | 70.8 | 0
O=C(CN1C(=O)c2ccccc2S1(=O)=O)c1ccc2c(c1)OCCO2 | 0 | 0 | 0 | 0 | 85 | 0
CC(=O)Oc1cc(C)c(OC(C)=O)c2ccccc12 | - | 0 | - | - | - | -
CC(=NNC(=S)N1CCC1)c1ccccn1 | 75.3 | 0 | - | 0 | 0 | 0
CCOC(=O)Cn1c(=O)c(-c2cc(Br)ccc2N)nc2ccccc21 | 76 | 0 | 0 | 0 | 80 | 0
SMILES | NR2E3 ag-1 | Rev-erbA mod | NR2E3 ag-2 | PG9 binder | NR2E3 ag confirm | GAL4-VP16 luc
Nc1nc2ccccc2cc1C(=O)NCc1ccc(Cl)cc1Cl | 91 | - | - | - | 97 | 79
O=C(CSc1nnc(-c2cccnc2)n1C1CCCCC1)NC1CCCCCC1 | - | 0 | - | - | - | -
COC(=O)C1CN(Cc2cn(Cc3ccc(Cl)cc3)nn2)CCS(=O)(=O)N1Cc1ccc(Cl)cc1 (stereo unspecified) | - | 0 | - | - | - | -
Cc1cccc(CNC(=O)NC2CCCCN(Cc3cccc(Cl)c3)C2=O)c1 (stereo unspecified) | - | 0 | - | - | - | -
C=CCN1[C@H](CO)[C@H](c2ccc(C#CC3(O)CCCC3)cc2)[C@@H]1C#N | - | 0 | - | - | - | -
Nc1cc(S(=O)(=O)c2ccc(N3CCCCC3)c(N)c2)ccc1N1CCCCC1 | 94.1 | 0 | - | 0 | 95.2 | 83.8
CCc1ccc(S(=O)(=O)Nc2cc3c(cc2C)n(C)c(=O)n3C)cc1 | 98 | 0 | 0 | 0 | 83 | 0
C=CCN(CC#CC(=C)C)Cc1ccccc1 | - | 0 | - | - | - | -
CC(=O)CC[C@@H]1CC[C@]2(CCCN(C(=O)c3ccccc3)C2)O1 | - | 0 | - | - | - | -
COC(=O)[C@]12C[C@H](CC(=O)NCc3ccc(C)o3)C(=O)N(CCC3=CCCCC3)C1=C[C@H](C1CCCC1)O[C@@H]2C | - | 0 | - | - | - | -
Cc1csc2c(N3CCN(C(=S)Nc4ccc(F)cc4F)CC3)ncnc12 | 90 | 0 | 0 | 0 | 97 | 88
COc1ccc(CN(CCN2CCOCC2)C(=O)c2cc(Cl)ccc2F)cc1OC | - | 0 | - | - | - | -
CNc1nc(Nc2ccc(C)cc2C)c2sccc2n1 | 0 | 0 | - | 0 | 0 | 0
CCCCNC(=O)C[C@H]1C[C@@]2(C(=O)OC)C(=C[C@H](C(C)C)O[C@@H]2C2CC2)N(Cc2ccc3c(c2)OCO3)C1=O | - | 0 | - | - | - | -
Cc1cc(C(=O)CSc2nc3ccccc3[nH]2)c(C)n1CC1CCCO1 (stereo unspecified) | 84 | 0 | 0 | 0 | 87 | 0
Cc1cc(C(=O)NC2CCCc3c2cnn3-c2cccc(C)c2C)n(C)n1 (stereo unspecified) | 110 | 0 | 0 | 0 | 98 | 91
COc1ccc(NS(=O)(=O)c2ccc(N3CCCCC3)c(NC(=O)C(C)NC(N)=O)c2)cc1 (stereo unspecified) | 0 | 0 | - | 0 | - | -
O=C(O)c1ccccc1C(=O)Nc1ccccc1NC(=O)c1ccccc1C(=O)O | 0 | 0 | 0 | 0 | - | -
O=c1cc(C(F)(F)F)nc(SCc2cccc3ccccc23)[nH]1 | 100 | 0 | 0 | 0 | 98 | 84
COc1cccc(/C=C2\SC(=S)N(CCCC(=O)Nc3cccc(C(=O)O)c3)C2=O)c1 | 0 | - | - | - | 0 | 0
CCOC(=O)c1cnc(-n2nc(C)cc2C)nc1NC(C)c1ccccc1 (stereo unspecified) | 98 | 0 | 0 | 0 | 0 | 0
Cc1ccccc1C(=O)N1CCN(c2ccc(NC(=O)c3ccc4c(c3)OCO4)cc2)CC1 | 75 | 0 | 0 | 0 | 91 | 0
CCOC(=O)C(=O)NNc1ccc(C)cc1 | 0 | 0 | 0 | 0 | 0 | 0
Cc1ccc(S(=O)(=O)Nc2cccc3ncccc23)s1 | 102.2 | - | 0 | - | 0 | 0
N#CCC[C@H]1CC[C@]2(CCCN(C(=O)c3ccc4ccccc4n3)C2)O1 | - | 0 | - | - | - | -
SMILES | NR2E3 ag-1 | Rev-erbA mod | NR2E3 ag-2 | PG9 binder | NR2E3 ag confirm | GAL4-VP16 luc
Cc1cccc(C(=O)Nc2nc3ncccn3c2-c2ccccc2)c1 | - | 0 | - | - | - | -
COC(=O)c1c(C)oc2ccc(N(C(=O)c3ccncc3)S(=O)(=O)c3ccc(C)cc3C)cc12 | 91 | 0 | 0 | 0 | 93 | 0
COC(=O)C12C=C3CC(c4ccc(C)s4)=C3C(=O)N1Cc1[nH]c3ccccc3c1C2 (stereo unspecified) | - | 0 | - | - | - | -
CCC[C@H]1[C@@H](OC(=O)NCc2ccccc2)CC[C@@]23CCCN2C(=O)CCC[C@@H]13 | - | 0 | - | - | - | -
O=C(O)c1ccc(NC2=C/C(=N/S(=O)(=O)c3ccccc3)c3ccccc3C2=O)cc1 | 0 | 0 | - | 0 | - | -
CCOC(=O)c1sc(NC(=O)CSc2nc(C)cc(-c3ccccc3)n2)c(C#N)c1C | 0 | 0 | 0 | 0 | - | -
O=C(Nc1ccc2c(c1)OCO2)NC1(C(F)(F)F)Oc2ccccc2O1 | 0 | 0 | 0 | 0 | - | -
O=C(Nc1ccccc1C(F)(F)F)OCCCN1CCC2(CCC(c3ccccc3)CC2)C1=O (stereo unspecified) | - | 0 | - | - | - | -
Cc1ccc(C2C(/C=C3/SC(=S)NC3=O)=C(c3cccs3)Oc3ccccc32)cc1 (stereo unspecified) | 74 | 0 | 0 | 0 | 87 | 0
CCN(CC)C(=O)Cc1c(OC)ccc2cc(Br)ccc12 | 0 | 0 | 0 | 0 | - | -
